Test results published in ChEMBL document CHEMBL4842319, “Synthesis of alkynylated 1,2,4-oxadiazole/1,2,3-1H-triazole glycoconjugates: Discovering new compounds for use in chemotherapy against lung carcinoma and Mycobacterium tuberculosis” (Eur J Med Chem, 2021).
Converted amounts (≈) assume the structure as drawn.

Key:
PC-3 = test: Cytotoxicity against human PC-3 cells assessed as inhibition of cell proliferation at 25 uM incubated for 72 hrs by MTT assay relative to control; type: functional; parameters: scale not given: the % may be the effect or the level left
How it was run: (§1)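 Tumor lines from NCI. PC-3, HCT-116 and NCIH-460 were grown in RPMI 1640; SKMEL-103 and AGP-01 in DMEM; all with 10% FBS at 37 °C, 5% CO2. Seeding was 0.3×10⁶ cells/mL for SKMEL-103 and AGP-01, 0.1×10⁶ for PC-3 and NCIH-460, and 0.7×10⁵ for HCT-116. Cells were exposed to compound at 25 µM for 72 h. Cells were centrifuged, 1% MTT added for 3 h, formazan dissolved in DMSO and read at 570 nm.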

[1] = Cytotoxicity against human AGP01 cells assessed as inhibition of cell proliferation at 25 uM incubated for 72 hrs by MTT assay relative to control; type: functional; parameters: scale not given: the % may be the effect or the level left; how it was run: as §1
SK-MEL-103 = test: Cytotoxicity against human SK-MEL-103 cells assessed as inhibition of cell proliferation at 25 uM incubated for 72 hrs by MTT assay relative to control; type: functional; parameters: scale not given: the % may be the effect or the level left; how it was run: as §1
NCI-H460 = test: Cytotoxicity against human NCI-H460 cells assessed as inhibition of cell proliferation at 25 uM incubated for 72 hrs by MTT assay relative to control; type: functional; parameters: scale not given: the % may be the effect or the level left; how it was run: as §1
HCT-116 = test: Cytotoxicity against human HCT-116 cells assessed as inhibition of cell proliferation at 25 uM incubated for 72 hrs by MTT assay relative to control; type: functional; parameters: scale not given: the % may be the effect or the level left; how it was run: as §1
[2] = tested on: Mycobacterium tuberculosis; test: Antimycobacterial activity against Mycobacterium tuberculosis H37Rv ATCC 27294 assessed as inhibition of bacterial growth incubated for 9 days by resazurin microtiter assay; type: functional; conditions: H37Rv ATCC 27294, 216 h, time 9 day
How it was run: (§2)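 REMA broth microdilution in 7H9-S medium, run in duplicate. Test compounds were serially two-fold diluted on the plate from 64 to 0.5 µg/mL. Inoculum taken from fresh Löwenstein-Jensen culture, adjusted to McFarland no. 1 and diluted 1:20. Plates were sealed and incubated at 37 °C in normal atmosphere for 9 days, then resazurin was added. Rifampicin and ethambutol served as standards. MIC reported in µg/mL.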

[3] = Cytotoxicity against mouse RAW264.7 cells assessed as reduction in cell viability incubated for 48 hrs by MTT assay; type: cell-based
How it was run: (§3)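 RAW 264.7 macrophages and HepG2 cells were cultured in DMEM at 37 °C, 5% CO2. For the assay, 10⁵ cells/well were preincubated for 24 h, then exposed to compounds at […] for 48 h, in duplicate. MTT (5 mg/mL in PBS) was added for 2 h and absorbance read at 570 nm. Untreated wells served as the negative control. CC50 obtained by regression analysis.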

[4] = Cytotoxicity against human HepG2 cells assessed as reduction in cell viability incubated for 48 hrs by MTT assay; type: cell-based; how it was run: as §3
[5] = Selectivity index, ratio of CC50 for mouse RAW264.7 cells to MIC for antimycobacterial activity against Mycobacterium tuberculosis H37Rv ATCC 27294; type: toxicity; conditions: read-out: Selectivity Index
[6] = tested on: Mycobacterium tuberculosis; test: Antimycobacterial activity against Mycobacterium tuberculosis H37Ra ATCC 25177 assessed as inhibition of bacterial growth incubated for 9 days by resazurin microtiter assay; type: functional; conditions: H37Ra ATCC 25177, 216 h, time 9 day; how it was run: as §2
[7] = Selectivity index, ratio of CC50 for human HepG2 cells to MIC for antimycobacterial activity against Mycobacterium tuberculosis H37Rv ATCC 27294; type: toxicity; conditions: read-out: Selectivity Index

Compound | Activity (PC-3) [%] | Activity [1] [%] | Activity (SK-MEL-103) [%] | Activity (NCI-H460) [%] | Activity (HCT-116) [%] | MIC [2] [µg/mL] | CC50 at 48 h [3] [µg/mL] | CC50 at 48 h [4] [µg/mL] | selectivity ratio [5] | MIC [6] [µg/mL] | selectivity ratio [7]
O=[N+]([O-])c1ccc(-c2noc(NC3CCCCC3)n2)cc1 | 20.3 | 53.2 | 50.7 | 10.4 | – | – | – | – | – | – | –
O=[N+]([O-])c1cccc(-c2noc(NC3CCCCC3)n2)c1 | 9.9 | 11.6 | 32 | – | 14.1 | – | – | – | – | – | –
CC(=O)OC[C@H]1O[C@H](OC[C@@H](CN=[N+]=[N-])OC(C)=O)C=C[C@@H]1OC(C)=O | – | – | – | – | – | ≥ 64 | 106 (≈ 286 µM) | > 200 | < 1.66 | ≥ 64 | –
CC(=O)OC[C@H]1O[C@H](OC[C@H](Cn2cc(COc3ccc(-c4noc(C)n4)cc3)nn2)OC(C)=O)C=C[C@@H]1OC(C)=O | – | – | – | – | – | ≥ 64 | 112 (≈ 191 µM) | 37.7 (≈ 64.3 µM) | < 1.74 | ≥ 64 | < 0.58
CC(=O)OC[C@H]1O[C@H](OC[C@@H](Cn2cc(CN(c3nc(-c4cccc([N+](=O)[O-])c4)no3)C3CCCCC3)nn2)OC(C)=O)C=C[C@@H]1OC(C)=O | 38.4 | 44.7 | 42.2 | – | 27.7 | ≥ 64 | 100 (≈ 144 µM) | > 200 | < 1.56 | ≥ 64 | –
C#CCN(c1nc(-c2cccc(Br)c2)no1)C1CCCCC1 | 58.6 | 69.1 | 39.4 | 17.9 | 65.6 | 32 (≈ 88.8 µM) | 31.8 (≈ 88.2 µM) | 53.5 (≈ 148 µM) | 0.9 | ≥ 64 | 1.67
C#Cc1ccc(-c2noc(NC3CCCCC3)n2)cc1 | 46 | 44.4 | 40.1 | 34 | 60.7 | 32 (≈ 120 µM) | 19.8 (≈ 74.1 µM) | 54.2 (≈ 203 µM) | 0.62 | 32 (≈ 120 µM) | 1.69
CC(=O)OC[C@H]1O[C@H](OC[C@@H](Cn2cc(CN(c3nc(-c4ccc([N+](=O)[O-])cc4)no3)C3CCCCC3)nn2)OC(C)=O)C=C[C@@H]1OC(C)=O | 28.8 | 47.6 | 30.6 | 36.3 | 39.1 | ≥ 64 | – | > 200 | 1.25 | ≥ 64 | –
C#CCN(c1nc(-c2ccc(Br)cc2)no1)C1CCCCC1 | – | – | – | – | – | 32 (≈ 88.8 µM) | 15.7 (≈ 43.5 µM) | 102 (≈ 283 µM) | 0.48 | 32 (≈ 88.8 µM) | 3.18
CC(=O)OC[C@H]1O[C@H](OC[C@H](Cn2cc(-c3ccc(-c4noc(NC5CCCCC5)n4)cc3)nn2)OC(C)=O)C=C[C@@H]1OC(C)=O | – | – | – | – | – | ≥ 64 | 16.3 (≈ 25.5 µM) | 79.8 (≈ 125 µM) | < 0.25 | ≥ 64 | < 1.24
CC(=O)OC[C@H]1O[C@H](OC[C@@H](Cn2cc(CN(c3nc(-c4ccc(Cl)cc4)no3)C3CCCCC3)nn2)OC(C)=O)C=C[C@@H]1OC(C)=O | – | – | – | – | – | 64 (≈ 93.1 µM) | 35.5 (≈ 51.7 µM) | 46.9 (≈ 68.3 µM) | 0.55 | 64 (≈ 93.1 µM) | 0.73
C#CCN(c1nc(-c2cccc(C)c2)no1)C1CCCCC1 | 29.4 | 94.5 | 87.7 | 40.2 | 86.5 | 32 (≈ 108 µM) | 25.9 (≈ 87.6 µM) | 44.4 (≈ 150 µM) | 0.8 | ≥ 64 | 1.38
CC(=O)OC[C@H]1O[C@H](OC[C@H](Cn2cc(COc3ccc(-c4noc(NC5CCCCC5)n4)cc3)nn2)OC(C)=O)C=C[C@@H]1OC(C)=O | – | – | – | – | – | 16 (≈ 23.9 µM) | 33.3 (≈ 49.8 µM) | 99.5 (≈ 149 µM) | 2.08 | 16 (≈ 23.9 µM) | 6.21
C#CCOc1ccc(-c2noc(N(CC#C)C3CCCCC3)n2)cc1 | – | – | – | – | – | 64 (≈ 191 µM) | 101 (≈ 300 µM) | > 200 | 1.57 | ≥ 64 | > 3.12
CCCCCCCCCCc1cn(C[C@@H](CO[C@@H]2C=C[C@H](OC(C)=O)[C@@H](COC(C)=O)O2)OC(C)=O)nn1 | – | – | – | – | – | 64 (≈ 119 µM) | 30.4 (≈ 56.5 µM) | 59 (≈ 110 µM) | 0.47 | 64 (≈ 119 µM) | 0.92
C#CCN(c1nc(-c2ccccc2)no1)C1CCCCC1 | 23.7 | 47 | 28.6 | 22.6 | – | ≥ 64 | 32.1 (≈ 114 µM) | 109 (≈ 386 µM) | < 0.5 | ≥ 64 | < 1.69
C#CCN(c1nc(-c2ccc([N+](=O)[O-])cc2)no1)C1CCCCC1 | 53.7 | 52.5 | 18.5 | – | 37.2 | ≥ 64 | 26.7 (≈ 81.9 µM) | 43.7 (≈ 134 µM) | < 0.41 | ≥ 64 | < 0.68
C#CCN(c1nc(-c2ccc(C#C)cc2)no1)C1CCCCC1 | – | – | – | – | – | ≥ 64 | 13.1 (≈ 42.9 µM) | 27.9 (≈ 91.5 µM) | < 0.2 | – | < 0.43
CC(=O)OC[C@H]1O[C@H](OC[C@@H](Cn2cc(CN(c3nc(-c4ccc(-c5cn(C[C@H](CO[C@@H]6C=C[C@H](OC(C)=O)[C@@H](COC(C)=O)O6)OC(C)=O)nn5)cc4)no3)C3CCCCC3)nn2)OC(C)=O)C=C[C@@H]1OC(C)=O | – | – | – | – | – | ≥ 64 | 117 (≈ 111 µM) | 11.8 (≈ 11.2 µM) | < 1.82 | ≥ 64 | < 0.18
C#CCN(c1nc(-c2ccc(C(F)(F)F)cc2)no1)C1CCCCC1 | – | – | – | – | – | 32 (≈ 91.6 µM) | 38.3 (≈ 110 µM) | 61.9 (≈ 177 µM) | 1.2 | 64 (≈ 183 µM) | 1.93
CC(=O)OC[C@H]1O[C@H](OC[C@@H](Cn2cc(CN(c3nc(-c4ccc(Br)cc4)no3)C3CCCCC3)nn2)OC(C)=O)C=C[C@@H]1OC(C)=O | – | – | – | – | – | 8 (≈ 10.9 µM) | 39.1 (≈ 53.5 µM) | 47.6 (≈ 65.1 µM) | 4.89 | 4 (≈ 5.47 µM) | 5.95
C#CCN(c1nc(-c2ccc(C)cc2)no1)C1CCCCC1 | – | – | – | – | – | ≥ 64 | 17.6 (≈ 59.5 µM) | 91.9 (≈ 311 µM) | < 0.27 | 64 (≈ 217 µM) | < 1.43
C#CCN(c1nc(-c2ccc(Cl)cc2)no1)C1CCCCC1 | – | – | – | – | – | 16 (≈ 50.7 µM) | 15.1 (≈ 47.9 µM) | 41.3 (≈ 131 µM) | 0.95 | 32 (≈ 101 µM) | 2.58
CC(=O)OC[C@H]1O[C@H](OC[C@@H](Cn2cc(COc3ccc(-c4noc(N(Cc5cn(C[C@H](CO[C@@H]6C=C[C@H](OC(C)=O)[C@@H](COC(C)=O)O6)OC(C)=O)nn5)C5CCCCC5)n4)cc3)nn2)OC(C)=O)C=C[C@@H]1OC(C)=O | – | – | – | – | – | ≥ 64 | > 200 | 47 (≈ 43.6 µM) | – | ≥ 64 | < 0.73
CC(=O)OC[C@H]1O[C@H](OC[C@@H](Cn2cc(CN(c3nc(-c4cccc(Br)c4)no3)C3CCCCC3)nn2)OC(C)=O)C=C[C@@H]1OC(C)=O | 45.5 | 59.9 | 52.3 | 27.1 | – | – | – | – | – | – | –
CC[C@@H](CO)NCCN[C@@H](CC)CO [ETHAMBUTOL] | – | – | – | – | – | 1 (≈ 4.89 µM) | ≥ 400 | > 400 | – | 1 (≈ 4.89 µM) | –
CO[C@H]1/C=C/O[C@@]2(C)Oc3c(C)c(O)c4c(O)c(c(/C=N/N5CCN(C)CC5)c(O)c4c3C2=O)NC(=O)/C(C)=C\C=C\[C@H](C)[C@H](O)[C@@H](C)[C@@H](O)[C@@H](C)[C@H](OC(C)=O)[C@@H]1C [RIFAMPIN] | – | – | – | – | – | 0.125 (≈ 0.152 µM) | 80.4 (≈ 97.7 µM) | 176 (≈ 214 µM) | 643 | 0.062 (≈ 0.0753 µM) | 1410
